This passage reports IC50 and Activity results from ChEMBL document CHEMBL4480456, “Potentially Cardiotoxic Diterpenoid Alkaloids from the Roots of Aconitum carmichaelii” (J Nat Prod, 2019).

For data set [1], the system named is H9c2. As to the kind of experiment: Cytotoxicity against rat H9c2 cells assessed as reduction in cell viability after 24 hrs by MTT assay. The data set is classed as cell-based. To be noted: H9c2, 24 h. The essentials: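 H9c2 cells cultured in DMEM with 10% FBS, penicillin/streptomycin/glutamine at 37 °C, 5% CO2. Seeded 1 × 10^5 cells/well, grown 24 h, then exposed to compounds for 24 h. The compounds came from 80 mM DMSO stocks diluted in complete medium to a series of concentrations. MTT added for 4 h, formazan dissolved in DMSO, OD read at 490 nm. Inhibition % taken against a cell-free medium blank. At least three experiments.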

Data set [2] concerns H9c2. As to the kind of experiment: Induction of apoptosis in rat H9c2 cells at 40 uM after 24 hrs by DAPI/annexin V-FITC/PI double staining-based assay. To be noted: h9c2, 24 h. The data set is classed as cell-based. The method in brief:
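H9c2 cells in imaging plates exposed 24 h, PBS-washed, stained 30 min with annexin V-FITC and PI. Then fixed in 4% paraformaldehyde 15 min and DAPI-labelled 20 min. High-content imaging on In Cell Analyzer 6000 quantified nuclear size and annexin V-FITC and PI intensities. Means ± SD, three independent experiments.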

The subject of data set [3] is H9c2. As to the kind of experiment: Disruption of mitochondrial membrane potential in rat H9c2 cells at 40 uM after 24 hrs by rhodamine 123 staining-based assay. The data set is classed as ADME, cell-based. Particulars: h9c2, 24 h. The method in brief: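 H9c2 cells in imaging plates exposed 24 h, PBS-washed and stained 30 min with rhodamine 123. Then fixed in 4% paraformaldehyde 15 min and counterstained with DAPI 20 min. Rh123 intensity quantified by high-content imaging on In Cell Analyzer 6000. Means ± SD, three independent experiments.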

The test system of data set [4] is H9c2. As to the kind of experiment: Increase in intracellular calcium levels in rat H9c2 after 30 to 430 secs by FLIPR assay. The data set is classed as ADME, cell-based. The essentials:
(§1)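 H9c2 cells seeded at 1 × 10^5 cells/well and grown to confluency. Medium replaced by HBSS with 20 mM HEPES, then loaded with calcium-sensitive dye (Calcium 6 kit) for 2 h at 37 °C. Compounds freshly prepared in HBSS/HEPES were added and fluorescence was read on FLIPR. ΔF/F0 taken as peak amplitude change over initial intensity. Means ± SD, three independent experiments.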
(Calcium assays in cells follow changes in intracellular calcium, usually with a dye or a luminescent sensor.)

The subject of data set [5] is H9c2. As to the kind of experiment: Induction of membrane potential in rat H9c2 cells after 50 to 650 secs by FLIPR assay. The data set is classed as cell-based. The essentials: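 H9c2 cells seeded at 1 × 10^5 cells/well and grown to confluency. Switched to HBSS with 20 mM HEPES and loaded with blue membrane-potential dye for 30 min at 37 °C. Compounds freshly prepared in HBSS/HEPES were added and fluorescence was read on FLIPR. ΔF/F0 taken as peak change over initial intensity. Means ± SD, three independent experiments.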

Data set [6] relates to H9c2. As to the kind of experiment: Increase in intracellular calcium levels in rat H9c2 at 80 uM after 30 to 430 secs by FLIPR assay. The data set is classed as ADME, cell-based. Particulars: h9c2, 80 µM. The essentials:
as §1

In the case of `CCN1C[C@]2(COC)[C@H](O)C[C@H](OC)[C@]34[C@@H]1[C@H]([C@H](OC)[C@H]23)[C@]1(OC(=O)c2ccccc2)[C@H]2[C@@H](OC(=O)c3ccccc3)[C@](O)(C[C@]24O)[C@@H](OC)[C@@H]1O`, the IC50 (in general, the concentration that inhibits the measured activity by half) in the data set with H9c2 [1] is > 100 µM.

On to `COC[C@]12CN(C)[C@H]3[C@@H]4[C@H](OC)[C@H]1[C@@]3([C@@H](OC)C[C@H]2O)[C@@H]1C[C@@]2(O)[C@H](OC(=O)c3ccccc3)[C@@H]1[C@]4(OC(=O)c1ccccc1)[C@@H](O)[C@@H]2OC`, for which the IC50 in the data set on H9c2 [1] is 12.9 µM.

In the case of `COC[C@]12CN(C)[C@H]3[C@@H]4[C@H](OC)[C@H]1[C@@]3([C@@H](OC)C[C@H]2O)[C@@H]1C[C@@]2(O)[C@H](OC(=O)c3ccccc3)[C@@H]1[C@]4(OC(C)=O)[C@@H](O)[C@@H]2OC`, the Activity result in the data set on H9c2 [2] is listed as “Non-Toxic”; with H9c2 [3], “Toxic”; in the data set on H9c2 [4], “Toxic”.

As for `CCN1C[C@]2(COC)CC[C@H](OC)[C@@]34[C@@H]5C[C@@]6(O)[C@H](OC(=O)c7ccccc7)[C@@H]5[C@](OC)([C@@H](O)[C@@H]6OC)[C@@H](C[C@H]23)[C@H]14`, the IC50 in the data set on H9c2 [1] is > 100 µM.

As to `COC[C@@]12CC[C@H](OC)[C@@]34[C@@H]5C[C@@]6(O)[C@H](OC(=O)c7ccccc7)[C@@H]5[C@@](OC(C)=O)([C@@H]([C@H](OC)[C@H]13)[C@@H]4N(C)C2)[C@@H](O)[C@@H]6OC`, the Activity result is “Non-Toxic” in the data set on H9c2 [2], “Toxic” in the data set with H9c2 [3] and “Toxic” with H9c2 [4].

With `C=C1[C@@H](O)[C@@]23C[C@H]4[C@@H]5[C@@]6(C)CCC[C@@]57[C@@H]2C[C@@H]1[C@H](OC(C)=O)[C@@H]3[C@H]7N4[C@H]6O`, the IC50 in the data set on H9c2 [1] is > 100 µM.

`COC[C@@]12CC[C@H](OC)[C@@]34[C@@H]5C[C@@]6(O)[C@H](OC(=O)c7ccccc7)[C@@H]5[C@@](OC(=O)c5ccccc5)([C@@H]([C@H](OC)[C@H]13)[C@@H]4N(C)C2)[C@@H](O)[C@@H]6OC`: in the data set with H9c2 [1], the IC50 worked out at 44.3 µM.

For `C=C1[C@@H](O)[C@@]23C[C@H]4[C@@H]5[C@@]6(C)CCC[C@@]57[C@@H]2C[C@@H]1[C@H](O)[C@@H]3[C@H]7N4[C@H]6O`, the IC50 with H9c2 [1] is > 100 µM.

As to `CCCCO[C@]12[C@H]3[C@@H](OC(=O)c4ccccc4)[C@](O)(C[C@H]3[C@@]34[C@@H](OC)C[C@@H](O)[C@@]5(COC)CN(CC)[C@H]3[C@@H]1[C@H](OC)[C@H]54)[C@@H](OC)[C@@H]2O`, the Activity result in the data set on H9c2 [5] is reported as “Dose-dependent effect”; with H9c2 [6] it was “Toxic”. For the same compound, in the data set on H9c2 [1], the IC50 was determined as 21.2 µM.

Turning to `CCN1C[C@]2(COC)CC[C@H](OC)[C@@]34[C@@H]5C[C@@]6(O)[C@H](OC(=O)c7ccccc7)[C@@H]5[C@@](OC)([C@@H]([C@H](OC)[C@H]23)[C@H]14)[C@@H](O)[C@@H]6OC`, in the data set with H9c2 [1], the IC50 is 95.6 µM.

As to `CCN1C[C@]2(COC)CC[C@H](OC)[C@@]34[C@@H]5C[C@@H]6[C@@H](OC)[C@H](O)[C@@](OC)([C@H]5[C@H]6OC(=O)c5ccccc5)[C@@H](C[C@H]23)[C@H]14`, the IC50 with H9c2 [1] was > 100 µM.

In the case of `CCCCO[C@]12[C@H]3[C@@H](OC(=O)c4ccccc4)[C@](O)(C[C@H]3[C@@]34[C@@H](OC)C[C@@H](O)[C@@]5(COC)CN(C)[C@H]3[C@@H]1[C@H](OC)[C@H]54)[C@@H](OC)[C@@H]2O`, in the data set with H9c2 [1], the IC50 was 27 µM. In addition, the Activity entry in the data set with H9c2 [2] and with H9c2 [3] was “Toxic” in each case.

With `COC[C@]12CN(C)[C@H]3[C@@H]4[C@H](OC)[C@H]1[C@@]3([C@@H](OC)C[C@H]2O)[C@]1(O)C[C@@]2(O)[C@H](OC(=O)c3ccccc3)[C@@H]1[C@]4(OC(=O)c1ccccc1)[C@@H](O)[C@@H]2OC`, the IC50 with H9c2 [1] was > 100 µM.

With `CCCCO[C@]12[C@H]3[C@@H](OC(=O)c4ccccc4)[C@](O)(C[C@H]3[C@@]34[C@@H](OC)CC[C@@]5(COC)CN(CC)[C@H]3[C@@H]1[C@H](OC)[C@H]54)[C@@H](OC)[C@@H]2O`, the Activity entry in the data set with H9c2 [5] is listed as “Dose-dependent effect”; in the data set with H9c2 [6] it was “Toxic”; in the data set with H9c2 [2] it was “Toxic”; in the data set with H9c2 [3], “Toxic”. In the data set with H9c2 [1], the IC50 is 19.2 µM.

With `CCN1C[C@]2(COC)[C@H](O)C[C@H](OC)[C@@]34[C@@H]5C[C@@]6(O)[C@H](OC(=O)c7ccccc7)[C@@H]5[C@@](OC)([C@@H]([C@H](OC)[C@H]23)[C@H]14)[C@@H](O)[C@@H]6OC`, the IC50 with H9c2 [1] turned out to be 68.4 µM.
